# Experimental data published in ChEMBL document CHEMBL4196201, “Discovery of N-(4-{[5-Fluoro-7-(2-methoxyethoxy)quinazolin-4-yl]amino}phenyl)-2-[4-(propan-2-yl)-1 H-1,2,3-triazol-1-yl]acetamide (AZD3229), a Potent Pan-KIT Mutant Inhibitor for the Treatment of Gastrointestinal Stromal Tumors” (J Med Chem, 2018).
# The source made the active and inactive calls. No cut-off for these calls is given here.
# What was measured:
# [1] = Lipophilicity, log D of the compound at pH 7.4; assay type: physicochemical; details: buffer
# [2] = Solubility in pH 6.5 phosphate buffer at 37 degC; assay type: physicochemical
# How it was run: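 Solubility of crystalline Form A was measured in pH6.5 phosphate buffer at 37°C.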
# [3] = Permeability from apical to basolateral side in human Caco2 cells at 10 uM at pH 6.5; assay type: ADME, cell-based; details: Caco-2, pH 6.5, read-out: permeability
# How it was run: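 Caco2 permeability from A to B was measured at pH6.5 using a 10 μM compound solution, reported in units of 1E-6 cm/s.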
# [4] = Protein binding in mouse plasma assessed as unbound fraction level; assay type: ADME, cell-free
# [5] = Intrinsic clearance in mouse hepatocytes assessed per million cells; assay type: ADME, cell-based, Hepatocyte; details: read-out: CLH
# [6] = Intrinsic clearance in rat hepatocytes assessed per million cells; assay type: ADME, cell-based, Hepatocyte; details: read-out: CLH
# [7] = target: Voltage-gated inwardly rectifying potassium channel KCNH2 (Homo sapiens, UniProt Q12809); test: Inhibition of human ERG
# [8] = Clearance in CD1 mouse at 10 umol/kg, iv; assay type: ADME, organism-based; details: in vivo
# How it was run: (§1)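 PK was run in CD1 mice with an iv dose of 10 μMol/kg and an oral dose of 21 μMol/kg. Cl, Vdss, t1/2 and F% were derived.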
# [9] = Oral bioavailability in CD1 mouse at 21 umol/kg; assay type: ADME, organism-based; details: in vivo; how it was run: as §1
# [10] = Volume of distribution at steady state in Han Wistar rat at 1 umol/kg, iv; assay type: ADME, organism-based; details: in vivo, read-out: Vdss
# How it was run: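 Han Wistar rat PK study using an iv dose of 1 μMol/kg and an oral dose of 2.1 μMol/kg. Clearance, Vdss, t1/2 and F% were derived.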
# [11] = Half life in Han Wistar rat at […], po; assay type: ADME, organism-based; details: in vivo
# [12] = Oral bioavailability in Han Wistar rat at […]; assay type: ADME, organism-based; details: in vivo
# [13] = Volume of distribution at steady state in dog […] at 1 umol/kg, iv; assay type: ADME, organism-based, Canis lupus familiaris; details: in vivo, read-out: Vdss
# [14] = Half life in dog rat at […], po; assay type: ADME, organism-based, Canis lupus familiaris; details: in vivo
# Mus musculus [15] = test: Inhibition of Kit exon 11 deletion (557 to 558 residues) and D816H mutant (unknown origin) transfected in mouse BA/F3 cells allografted in CB17 SCID mouse assessed as reduction in ERK phosphorylation at 20 mg/kg, po administered as single dose measured after 8 hrs; assay type: functional, organism-based
# How it was run: (§2)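 A single 20 mg/kg p.o. dose was given to mice carrying exon 11 del/D816H Ba/F3 allografts. Tumor pKIT, pERK and pAKT were measured over a timecourse, with free compound cover tracked in the same study.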
# Mus musculus [16] = test: Inhibition of Kit exon 11 deletion (557 to 558 residues) and D816H mutant (unknown origin) transfected in mouse BA/F3 cells allografted in CB17 SCID mouse assessed as reduction in AKT phosphorylation at 20 mg/kg, po administered as single dose measured after 8 hrs; assay type: functional, organism-based; how it was run: as §2
# Mus musculus [17] = test: Inhibition of Kit exon 11 deletion (557 to 558 residues) and D816H mutant phosphorylation (unknown origin) transfected in mouse BA/F3 cells allografted in CB17 SCID mouse at 20 mg/kg, po administered as single dose measured after 24 hrs; assay type: functional, organism-based; how it was run: as §2
# Mus musculus [18] = test: Inhibition of Kit exon 11 deletion (557 to 558 residues) and D816H mutant (unknown origin) transfected in mouse BA/F3 cells allografted in CB17 SCID mouse assessed as reduction in ERK phosphorylation at 20 mg/kg, po administered as single dose measured after 24 hrs; assay type: functional, organism-based; how it was run: as §2
# BaF3 [19] = test: Antitumor activity against mouse BA/F3 cells expressing Kit exon 11 deletion (557 to 558 residues) and D816H mutant (unknown origin) allografted in CB17 SCID mouse assessed as inhibition of tumor growth at 2 mg/kg, po bid measured on last day of dosing; assay type: functional; details: read-out: TGI
# How it was run: (§3)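 Ba/F3 cells bearing the KIT exon 11 del/D816H or exon 11 del/V654A mutation were grown as allografts in mice. Compounds were given p.o. once (QD) or twice daily (BD), and vehicle was given BD p.o. Tumor growth inhibition and regression (%) were taken on the last day of dosing. p-values were calculated relative to vehicle.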
# BaF3 [20] = test: Antitumor activity against mouse BA/F3 cells expressing Kit exon 11 deletion (557 to 558 residues) and V654 mutant (unknown origin) allografted in CB17 SCID mouse assessed as inhibition of tumor growth at 20 mg/kg, po bid measured on last day of dosing; assay type: functional; details: read-out: TGI; how it was run: as §3
# BaF3 [21] = test: Antitumor activity against mouse BA/F3 cells expressing Kit exon 11 deletion (557 to 558 residues) and D816H mutant (unknown origin) allografted in CB17 SCID mouse assessed as tumor regression at 2 mg/kg, po bid measured on last day of dosing; assay type: functional; how it was run: as §3
# BaF3 [22] = test: Antitumor activity against mouse BA/F3 cells expressing Kit exon 11 deletion (557 to 558 residues) and D816H mutant (unknown origin) allografted in CB17 SCID mouse assessed as tumor regression at 20 mg/kg, po bid measured on last day of dosing; assay type: functional; how it was run: as §3
# BaF3 [23] = test: Antitumor activity against mouse BA/F3 cells expressing Kit exon 11 deletion (557 to 558 residues) and V654 mutant (unknown origin) allografted in CB17 SCID mouse assessed as tumor regression at 20 mg/kg, po bid measured on last day of dosing; assay type: functional; how it was run: as §3
# [24] = tested on: Mast/stem cell growth factor receptor Kit (Homo sapiens), P10721 [UNDEFINED MUTATION]
# [25] = tested on: Mast/stem cell growth factor receptor Kit (Homo sapiens), P10721 [UNDEFINED MUTATION]; remark: listed apart in the source
# [26] = tested on: Mast/stem cell growth factor receptor Kit (Homo sapiens), P10721 [UNDEFINED MUTATION]; remark: listed apart in the source
# [27] = target: Mast/stem cell growth factor receptor Kit (Homo sapiens) (UniProt P10721)
# [28] = target: Mast/stem cell growth factor receptor Kit (Homo sapiens) (UniProt P10721); remark: listed apart in the source
# [29] = target: Mast/stem cell growth factor receptor Kit (Homo sapiens) (UniProt P10721); remark: listed apart in the source
# [30] = tested on: Mast/stem cell growth factor receptor Kit (Homo sapiens), P10721 [UNDEFINED MUTATION]; remark: listed apart in the source
# [31] = tested on: Mast/stem cell growth factor receptor Kit (Homo sapiens), P10721 [UNDEFINED MUTATION]; remark: listed apart in the source
# [32] = tested on: Mast/stem cell growth factor receptor Kit (Homo sapiens), P10721 [V560D,V654A]
# [33] = tested on: Mast/stem cell growth factor receptor Kit (Homo sapiens), P10721 [V560D,D816H]
# [34] = tested on: Mast/stem cell growth factor receptor Kit (Homo sapiens), P10721 [D816V]
# Sequence of Mast/stem cell growth factor receptor Kit (Homo sapiens), P10721 [D816V] (P10721 whole entry D816V): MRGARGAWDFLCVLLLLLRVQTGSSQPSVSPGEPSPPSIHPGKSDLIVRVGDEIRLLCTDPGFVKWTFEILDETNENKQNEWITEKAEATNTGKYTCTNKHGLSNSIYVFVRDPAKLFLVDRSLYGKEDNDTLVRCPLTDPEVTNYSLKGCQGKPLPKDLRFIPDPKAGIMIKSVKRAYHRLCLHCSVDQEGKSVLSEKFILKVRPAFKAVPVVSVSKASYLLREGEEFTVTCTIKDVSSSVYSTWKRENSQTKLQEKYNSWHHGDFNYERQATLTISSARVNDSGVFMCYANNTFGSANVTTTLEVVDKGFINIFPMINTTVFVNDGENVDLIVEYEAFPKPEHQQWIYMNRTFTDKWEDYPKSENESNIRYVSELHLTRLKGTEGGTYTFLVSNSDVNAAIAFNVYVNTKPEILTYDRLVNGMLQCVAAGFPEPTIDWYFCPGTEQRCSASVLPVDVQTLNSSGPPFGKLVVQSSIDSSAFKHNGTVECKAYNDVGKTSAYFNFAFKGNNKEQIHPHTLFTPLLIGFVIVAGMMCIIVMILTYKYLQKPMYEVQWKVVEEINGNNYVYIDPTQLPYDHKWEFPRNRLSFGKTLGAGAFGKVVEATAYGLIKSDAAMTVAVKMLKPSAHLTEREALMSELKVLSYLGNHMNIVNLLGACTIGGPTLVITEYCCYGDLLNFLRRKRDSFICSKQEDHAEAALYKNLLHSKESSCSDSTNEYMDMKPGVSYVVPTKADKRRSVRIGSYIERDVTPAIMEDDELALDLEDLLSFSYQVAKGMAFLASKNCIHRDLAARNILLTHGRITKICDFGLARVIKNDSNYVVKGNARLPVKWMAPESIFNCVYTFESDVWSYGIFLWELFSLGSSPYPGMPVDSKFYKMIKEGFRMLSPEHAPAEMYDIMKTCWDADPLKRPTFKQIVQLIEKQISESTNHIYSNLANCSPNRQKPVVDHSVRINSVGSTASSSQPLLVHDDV
# Sequence of Mast/stem cell growth factor receptor Kit (Homo sapiens), P10721 [UNDEFINED MUTATION] (P10721 whole entry, looked up, stated change not applied): as the sequence (P10721 whole entry D816V) above, with V816D counted along it
# Sequence of Mast/stem cell growth factor receptor Kit (Homo sapiens) (P10721 whole entry): as the sequence (P10721 whole entry D816V) above, with V816D counted along it
# Sequence of Mast/stem cell growth factor receptor Kit (Homo sapiens), P10721 [V560D,D816H] (P10721 whole entry V560D/D816H): as the sequence (P10721 whole entry D816V) above, with V560D, V816H counted along it
# Sequence of Mast/stem cell growth factor receptor Kit (Homo sapiens), P10721 [V560D,V654A] (P10721 whole entry V560D/V654A): as the sequence (P10721 whole entry D816V) above, with V560D, V654A, V816D counted along it
# Sequence of Voltage-gated inwardly rectifying potassium channel KCNH2 (Q12809 whole entry): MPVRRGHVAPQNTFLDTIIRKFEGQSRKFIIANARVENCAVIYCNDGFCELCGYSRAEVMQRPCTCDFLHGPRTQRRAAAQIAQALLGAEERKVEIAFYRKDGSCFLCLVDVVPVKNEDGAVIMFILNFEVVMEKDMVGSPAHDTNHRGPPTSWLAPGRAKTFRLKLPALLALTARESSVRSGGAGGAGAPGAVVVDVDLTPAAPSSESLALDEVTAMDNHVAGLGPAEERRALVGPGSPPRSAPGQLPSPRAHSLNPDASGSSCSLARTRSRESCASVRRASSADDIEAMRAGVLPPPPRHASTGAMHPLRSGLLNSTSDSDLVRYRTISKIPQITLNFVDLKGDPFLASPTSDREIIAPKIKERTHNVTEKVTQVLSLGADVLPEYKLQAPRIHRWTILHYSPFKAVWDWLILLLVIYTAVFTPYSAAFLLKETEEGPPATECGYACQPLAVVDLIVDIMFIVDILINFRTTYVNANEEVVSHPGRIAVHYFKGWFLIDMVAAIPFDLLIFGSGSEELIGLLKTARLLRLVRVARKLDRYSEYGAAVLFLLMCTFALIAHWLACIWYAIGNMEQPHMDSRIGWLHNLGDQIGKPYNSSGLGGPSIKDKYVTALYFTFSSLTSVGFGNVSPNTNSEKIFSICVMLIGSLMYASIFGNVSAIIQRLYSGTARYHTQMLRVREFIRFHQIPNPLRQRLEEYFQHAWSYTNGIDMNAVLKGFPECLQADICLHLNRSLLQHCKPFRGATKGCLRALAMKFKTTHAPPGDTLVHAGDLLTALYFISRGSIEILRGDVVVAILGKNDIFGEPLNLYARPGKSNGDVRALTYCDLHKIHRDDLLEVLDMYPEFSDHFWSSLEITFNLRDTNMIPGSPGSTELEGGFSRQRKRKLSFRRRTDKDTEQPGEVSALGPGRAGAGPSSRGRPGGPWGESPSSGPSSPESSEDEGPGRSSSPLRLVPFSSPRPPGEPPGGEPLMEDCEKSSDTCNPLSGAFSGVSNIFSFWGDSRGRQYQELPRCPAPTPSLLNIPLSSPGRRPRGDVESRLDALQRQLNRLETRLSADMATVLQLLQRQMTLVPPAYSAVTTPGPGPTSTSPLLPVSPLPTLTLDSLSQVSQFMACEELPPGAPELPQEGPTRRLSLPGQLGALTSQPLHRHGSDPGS
smiles,measurement,setting,value
COCCOc1cc(F)c2c(Nc3ccc(NC(=O)Cn4cc(C(C)C)nn4)cc3)ncnc2c1,logD,[1],3
same,solubility,[2],6 µM
same,Papp A→B at 10 µM,[3],62.3 ×10⁻⁶ cm/s
same,fraction unbound,[4],0.049
same,hepatocyte CLint,[5],5 µL/min/1e6 cells
same,hepatocyte CLint,[6],17 µL/min/1e6 cells
same,IC50,[7],> 33300 nM
same,clearance,[8],7 mL/min/kg
same,bioavailability,[9],100%
same,Vd,[10],0.6 L/kg
same,half-life,[11],3 h
same,bioavailability,[12],79%
same,Vd,[13],0.3 L/kg
same,half-life,[14],4 h
same,inhibition,Mus musculus [15],Active
same,inhibition,Mus musculus [16],Active
same,inhibition,Mus musculus [17],Active
same,inhibition,Mus musculus [18],Active
same,inhibition in vivo at 2 mg/kg,BaF3 [19],5%
same,inhibition in vivo at 20 mg/kg,BaF3 [20],> 100%
same,Activity,BaF3 [21],0%
same,Activity,BaF3 [22],75%
same,Activity,BaF3 [23],85%
same,GI50,[24],3 nM
same,GI50,[25],9 nM
same,GI50,[26],16 nM
same,GI50,[27],51 nM
same,GI50,[28],1 nM
same,GI50,[29],8 nM
same,GI50,[30],14 nM
same,GI50,[31],4 nM
same,GI50,[32],7 nM
same,GI50,[33],18 nM
same,GI50,[34],971 nM
